Activity calls are given as the source filed them. No cut-off for these calls is given here.
Assays:
[1] = test system: Hepatitis B virus; assay: Antiviral activity against Hepatitis B virus infected in human HepG2(2.2.15) cells assessed as decrease in intracellular viral DNA level at 2.16 uM after 72 hrs by RT-PCR analysis; type: functional, organism-based
How it was run: (§1)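 HepG2.2.15 cells (HBV genome-transfected, MEM + 10% FBS) treated 72 h with drug alone or in two-drug combination. Entecavir 0.6 μg/ml (2.16 μM), adefovir 3 μg/ml (5.9 μM), lamivudine 3 μg/ml (13 μM), oxymatrine 30 μg/ml (113 μM). Intracellular HBV DNA by SYBR Green real-time PCR, relative to untreated. Experiment repeated twice; means and SD, Student's t test.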

[2] = test system: Hepatitis B virus; assay: Antiviral activity against Hepatitis B virus infected in human HepG2(2.2.15) cells assessed as decrease in intracellular viral DNA level at 13 uM after 72 hrs by RT-PCR analysis; type: functional, organism-based; how it was run: as §1
[3] = Decrease in HscA70-mRNA expression in Hepatitis B virus infected in human HepG2(2.2.15) cells at 13 uM after 24-36 hrs by RT-PCR analysis; type: functional, cell-based

| Structure (SMILES) | Activity [1] | Activity [2] | Activity [3] |
| --- | --- | --- | --- |
| C=C1[C@H](CO)[C@@H](O)C[C@@H]1n1cnc2c(=O)[nH]c(N)nc21 | Active | – | – |
| Nc1ccn([C@@H]2CS[C@H](CO)O2)c(=O)n1 | – | Active | inactive |

— ChEMBL document CHEMBL1255434, “Heat stress cognate 70 host protein as a potential drug target against drug resistance in hepatitis B virus” (Antimicrob Agents Chemother, 2010)
